Test results published in ChEMBL document CHEMBL3526065, “Metabolism of [6]-shogaol in mice and in cancer cells” (Drug Metab Dispos, 2012).
Blank lines part the entries; values can stand above or below the compound they belong to.

How the values were obtained:
[1] = Drug level in human HCT116 cells treated with 10 uM [6]-shogaol after 24 hrs by HPLC-ECD analysis; assay type: ADME, cell-based; details: hct-116, 24 h
How it was run: (§1)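 Cells (1.0 × 10⁶) attached 24 h in six-well plates, then exposed to 10 μM final in McCoy's 5A with 10% FBS. Extracted with equal volume acetonitrile, diluted 5-fold, analysed by HPLC with electrochemical detection.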

[2] = Drug level in C57BL/6J mouse feces treated with [6]-shogaol at 200 mg/kg, po by HPLC-ECD analysis relative to control; assay type: ADME, organism-based; set-up: dose 200 mg/kg, route oral; details: in vivo
How it was run: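 Female C57BL/6J mice gavaged once with 200 mg/kg in corn oil, or corn oil alone (n = 5 each). 24-h feces collected in metabolic cages. Feces extracted by sonication 90 min in MeOH/H2O (50/50) + 0.1% acetic acid, centrifuged, diluted fivefold. Analysed by HPLC with electrochemical array detection (Gemini C18, phosphate/acetonitrile/THF gradient), compared against vehicle controls.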

[3] = Antioxidant activity assessed as DPPH radical scavenging activity; assay type: physicochemical
HCT-116 [4] = experiment: Induction of apoptosis in human HCT116 cells assessed as apoptotic cells at 80 uM after 24 hrs by TUNEL assay; assay type: functional
How it was run: (§2)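 HCT-116 or H-1299 cells seeded at 1.0 × 10⁵/well, after 24 h exposed for 24 h to compound (10–80 μM) or DMSO control. Cells were proteinase K-pretreated, formaldehyde-fixed, and slide-mounted for peroxidase TUNEL staining. Ten fields per slide counted at 400×; brown-nucleus cells given as percentage of total cells; mean ± S.E., n = 10.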

HCT-116 [5] = experiment: Induction of apoptosis in human HCT116 cells assessed as apoptotic cells at 40 uM after 24 hrs by TUNEL assay; assay type: functional; how it was run: as §2
NCI-H1299 [6] = experiment: Induction of apoptosis in human H1299 cells assessed as apoptotic cells at 80 uM after 24 hrs by TUNEL assay; assay type: functional; how it was run: as §2
[7] = Cytotoxicity against human HCT116 cells assessed as growth inhibition after 24 hrs by MTT assay; assay type: functional, cell-based; details: HCT-116, 24 h
How it was run: (§3)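 Cells seeded at 3000/well, attached 24 h at 37°C, then exposed to test agents (0–80 μM, 0.1% DMSO final) for 24 h in McCoy's 5A with 10% FBS. Medium replaced with 2.41 mM MTT for 3 h at 37°C; formazan dissolved in DMSO, absorbance 550 nm. Viability as percentage of DMSO control; mean ± S.D., n = 6.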

[8] = Drug level in human H1299 cells treated with 10 uM [6]-shogaol after 24 hrs by HPLC-ECD analysis; assay type: ADME, cell-based; details: nci-h1299, 24 h; how it was run: as §1
NCI-H1299 [9] = experiment: Induction of apoptosis in human H1299 cells assessed as apoptotic cells at 40 uM after 24 hrs by TUNEL assay; assay type: functional; how it was run: as §2
HT-29 = experiment: Drug level in human HT-29 cells treated with 10 uM [6]-shogaol by HPLC-ECD analysis; assay type: ADME, cell-based; how it was run: as §1
[10] = Cytotoxicity against human H1299 cells assessed as growth inhibition after 24 hrs by MTT assay; assay type: functional, cell-based; details: NCI-H1299, 24 h; how it was run: as §3
[11] = Drug level in mouse CL-13 cells treated with 10 uM [6]-shogaol by HPLC-ECD analysis; assay type: ADME, cell-based; how it was run: as §1
[12] = Drug level in mouse CL-13 cells treated with 10 uM [6]-shogaol after 24 hrs by HPLC-ECD analysis; assay type: ADME, cell-based; details: cl-13, 24 h; how it was run: as §1

Compound: CCCCCCCCC[C@H](O)CC(=O)CCc1ccc(O)c(OC)c1
- IC50 [3]: 12 µM

Compound: CCCCCCCC(=O)CCc1ccc(O)c(OC)c1
- Activity (HCT-116 [4]): 21.1%
- Activity (HCT-116 [5]): 12.9%
- Activity (NCI-H1299 [6]): 19.4%
- IC50 [7]: 84 µM
- Drug metabolism [8]: metabolite_detected
- Activity (NCI-H1299 [9]): 8.3%
- Drug metabolism (HT-29): metabolite_detected
- Drug metabolism [1]: metabolite_detected
- Drug excretion [2]: metabolite_detected
- IC50 [10]: 66.5 µM

Compound: CCCCCC(CC(=O)CCc1ccc(O)c(OC)c1)SCC(NC(C)=O)C(=O)O (stereo not given)
- Drug excretion [2]: metabolite_detected

Compound: CCCCCCCC(=O)CCc1ccc(O)c(O)c1
- Drug excretion [2]: metabolite_detected

Further lines, with some results ahead:

- Drug metabolism [1]: metabolite_detected
- Drug excretion [2]: metabolite_detected
Compound: CCCCC/C=C/C(O)CCc1ccc(O)c(OC)c1 (stereo not given)

- Drug excretion [2]: metabolite_detected
Compound: CCCCCC(CC(=O)CCc1ccc(O)c(OC)c1)OC (stereo not given)

- Drug excretion [2]: metabolite_detected
Compound: CCCCCC(CC(O)CCc1ccc(O)c(OC)c1)SC (stereo not given)

- Drug excretion [2]: metabolite_detected
Compound: CCCCCC(CC(=O)CCc1ccc(O)c(OC)c1)SC (stereo not given)

- Drug metabolism [11]: metabolite_detected
- Drug metabolism [8]: metabolite_detected
- Drug metabolism [12]: metabolite_detected
- Drug metabolism (HT-29): metabolite_detected
- Drug metabolism [1]: metabolite_detected
- Drug excretion [2]: metabolite_detected
Compound: CCCCCCCC(O)CCc1ccc(O)c(OC)c1 (stereo not given)
- Activity (HCT-116 [4]): 16.9%
- Activity (HCT-116 [5]): 9.6%
- Activity (NCI-H1299 [6]): 15.4%
- IC50 [7]: 82.2 µM
- Activity (NCI-H1299 [9]): 7.4%
- IC50 [10]: 77.7 µM
